Measurements as given in PubChem BioAssay AID651647 (Sanford-Burnham Center for Chemical Genomics, 2012).
The campaign covered roughly 360,000 compounds. About 220 (0.061%) were called active.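 The calls were made as follows: active = GFP/RFP ratio change of at least 30% with cell ATP level not reduced by more than half and red fluorescence within 50% of control; inactive = the rest, inconclusive results apart.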 The list comes from a sample in which actives are over-represented; it also holds similar structures and randomly drawn compounds.

These molecules were tested against Matrix metalloproteinase-14 (Homo sapiens) (UniProt P50281) (assay: MT1-MMP activation inhibitors, cellular reporter – HT1080 RFP-PRO-GFP cells, GFP/RFP fluorescence, primary screen (AID 651647)). Conditions: overnight, at 20 µM, hits give high values, percent of plate control window, DMSO zero.
How it was run: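 Assay system: RFP-PRO-GFP reporter HT1080 cells; read-out basis: GFP/RFP fluorescence ratio; benchmarks: DMSO wells and RFP-L50D-GFP cells; doses: 20 µM single dose, 1% DMSO; schedule: overnight cell settling, then overnight compound exposure, 37 °C, 5% CO2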

GFP/RFP ratio change, active:
O=c1ccc2c(-c3ccccc3S(=O)(=O)O)c3ccc(O)c(O)c3oc-2c1O 49.3%, COc1ccc2c(c1)C=CC1(O2)N(CCO)c2ccccc2C1(C)C (stereo not drawn) 52%, O=C(c1cccc(Cl)c1)N1CCN(Cc2ccccc2)CC1 30.7%

GFP/RFP ratio change, inactive:
COc1ccc(C(C)C)cc1-c1ccc2nncn2c1 3.27%, COCCCNC(=O)CN1C(=O)CSc2ccc(S(=O)(=O)N3CCOCC3)cc21 -2.33%, O=C(CP(=O)(c1ccccc1)c1ccccc1)N1CCOCC1 1.97%, O=C(NCCN1CCOCC1)c1ccccc1N1C(=O)[C@@H]2Cc3c([nH]c4ccccc34)C(c3cccc(Cl)c3)N2C1=O (stereo partly drawn) -1.74%, COC(=O)NNC(=O)C1CCC(C)CC1 (stereo not drawn) 0.231%, O=C(Cn1c(-c2cscn2)nc2ccccc21)Nc1ccc(Cl)cc1 0.072%, CC(C)[C@H](NC(=O)N1CCn2c1nc1ccccc12)C(=O)NCCc1ccccc1 1.13%, O=C1CCN(Cc2ccccc2)CCN1[C@H](CSc1ccccc1)c1ccccc1 -2.64%, CCOc1ccc(NC(=O)CN(C)C(=O)CSc2ccccc2)cc1OCC -8.63%, COc1ccc2oc(C(=O)N(CC(C)C)C3CCS(=O)(=O)C3)c(C)c2c1 (stereo not drawn) 1.26%, O=[N+]([O-])c1cc(S(=O)(=O)N2CCCC2)ccc1NN=C1CCCC1 0.0654%, Cc1ccc(S(=O)(=O)N2CC(C)N(S(C)(=O)=O)C2)cc1 (stereo not drawn) 0.163%, O=C1NC[C@H](CCCCN2C[C@H](Cc3ccc(O)cc3)N(CC3CCCCC3)C(=O)C2=O)N(CCc2ccccc2)C1=O 1.64%, C[C@@H]1CN([C@@H](C)CO)C(=O)c2cc(Br)cnc2O[C@@H]1CN(C)C(=O)C1CCCCC1 5.19%, CSc1cccc(NC(=O)C2CCCN2S(=O)(=O)c2ccc3c(c2)CCC(=O)N3)c1 (stereo not drawn) -0.538%, CC(=O)c1nn(-c2ccc(C)cc2)cc1C(=O)c1cccc(Br)c1 0.8%, CC(C)(C)OC(=O)N1CCN(C(=O)c2[nH]c(C(F)(F)F)nc2-c2ccccc2)CC1 3.61%, O=C1Nc2ccccc2NC(c2ccc3c(c2)OCO3)=C1N(Cc1ccc(F)cc1)C(=O)c1ccco1 1.27%, COC(=O)C(NS(=O)(=O)c1ccc(F)cc1)c1ccccc1 (stereo not drawn) 0.566%, CC1(C)CN(Cc2cccnc2)C(=O)[C@H]1CC(=O)Nc1ccc(Br)cc1 -0.506%, O=C(c1ccco1)N1CCN(C(=O)C2CC(c3ccc(F)cc3)=NO2)CC1 (stereo not drawn) 1.83%, CCCc1nc(-c2ccccc2O)n(-c2ccccc2)n1 1.17%, O=C(NCCCn1ccnc1)C1CCCN(S(=O)(=O)c2cc(Cl)ccc2Cl)C1 (stereo not drawn) 0.609%, Cc1ccc(NC(=O)COc2coc(CN3CCc4ccccc4C3)cc2=O)cc1Cl -6.33%, Cc1cn(C2CC(O)C(CO)O2)c(=O)n(CCCc2ccccc2)c1=O (stereo not drawn) 5.06%, CCOC(=O)c1cnc2c(c(C)nn2CC)c1Cl 2.11%, O=C(NC1CCCC1)C(c1ccc(Cl)cc1)N(C(=O)c1csnn1)C1CC1 (stereo not drawn) -4.04%, O=C(Nc1ccc(N2CCOCC2)nc1)c1c(F)cccc1F -1.38%, Cn1c(=S)sc2ccc3ccccc3c21 2.62%, O=C(CSc1ccc(C(F)(F)F)cc1[N+](=O)[O-])NCCOc1ccccc1 -0.0162%
